Residue numbers refer to the chain shown, from its start.
How the values were obtained:
Details in all cases: stereoisomer not certain
OR52N4 (Homo sapiens) = target: T1, OR52N4 (Homo sapiens) (UniProt Q8NGI2)
T1 sequence (whole entry): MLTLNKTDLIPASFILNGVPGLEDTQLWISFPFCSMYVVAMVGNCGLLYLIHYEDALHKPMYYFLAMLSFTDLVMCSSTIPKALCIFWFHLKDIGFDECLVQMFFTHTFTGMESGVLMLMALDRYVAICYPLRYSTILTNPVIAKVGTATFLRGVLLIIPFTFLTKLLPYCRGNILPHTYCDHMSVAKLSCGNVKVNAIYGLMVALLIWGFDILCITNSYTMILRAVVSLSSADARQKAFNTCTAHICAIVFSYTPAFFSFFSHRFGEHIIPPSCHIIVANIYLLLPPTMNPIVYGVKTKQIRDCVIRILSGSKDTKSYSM
In short: (§1)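 Transient luciferase assays in mammalian cell lines were common, though methods varied by source. The values come from published papers and their supplementary material, with extra details from the original authors when needed. Responsive refers to a measured signal the original authors judged statistically different from baseline, and non-responsive (inactive) to the remainder.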

OR52N5 (Homo sapiens) = target: T2, OR52N5 (Homo sapiens) (UniProt Q8NH56)
T2 sequence (whole entry): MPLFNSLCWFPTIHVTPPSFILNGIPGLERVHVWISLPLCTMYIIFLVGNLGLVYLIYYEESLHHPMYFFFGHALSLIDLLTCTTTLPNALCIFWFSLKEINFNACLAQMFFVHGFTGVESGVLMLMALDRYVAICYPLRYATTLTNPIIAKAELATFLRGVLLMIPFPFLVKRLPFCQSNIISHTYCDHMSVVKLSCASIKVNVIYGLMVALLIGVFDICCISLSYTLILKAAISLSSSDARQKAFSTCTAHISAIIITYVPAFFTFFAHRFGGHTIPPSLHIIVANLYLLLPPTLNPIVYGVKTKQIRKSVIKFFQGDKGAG
In short: as §1

OR52R1 (Homo sapiens) = target: T3, OR52R1 (Homo sapiens) (UniProt Q8NGF1)
T3 sequence (whole entry): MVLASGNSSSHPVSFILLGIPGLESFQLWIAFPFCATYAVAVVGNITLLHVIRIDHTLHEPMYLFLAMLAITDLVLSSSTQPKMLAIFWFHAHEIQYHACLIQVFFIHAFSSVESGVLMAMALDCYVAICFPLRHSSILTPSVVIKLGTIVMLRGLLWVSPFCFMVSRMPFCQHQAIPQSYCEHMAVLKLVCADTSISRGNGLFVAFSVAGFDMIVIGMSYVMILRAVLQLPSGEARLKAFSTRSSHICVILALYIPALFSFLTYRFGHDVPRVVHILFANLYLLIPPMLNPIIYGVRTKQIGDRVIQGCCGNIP
In short: as §1

OR52W1 (Homo sapiens) = target: T4, OR52W1 (Homo sapiens) (UniProt Q6IF63)
T4 sequence (whole entry): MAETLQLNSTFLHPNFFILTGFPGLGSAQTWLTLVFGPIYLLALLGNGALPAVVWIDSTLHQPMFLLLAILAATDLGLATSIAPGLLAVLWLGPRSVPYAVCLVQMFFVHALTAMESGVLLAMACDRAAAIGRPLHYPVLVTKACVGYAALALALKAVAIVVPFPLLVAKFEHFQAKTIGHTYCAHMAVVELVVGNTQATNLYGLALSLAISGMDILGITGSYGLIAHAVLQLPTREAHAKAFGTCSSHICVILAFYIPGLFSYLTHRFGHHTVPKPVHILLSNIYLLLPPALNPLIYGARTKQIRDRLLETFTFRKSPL
In short: as §1

OR56A1 (Homo sapiens) = target: T5, OR56A1 (Homo sapiens) (UniProt Q8NGH5)
T5 sequence (whole entry): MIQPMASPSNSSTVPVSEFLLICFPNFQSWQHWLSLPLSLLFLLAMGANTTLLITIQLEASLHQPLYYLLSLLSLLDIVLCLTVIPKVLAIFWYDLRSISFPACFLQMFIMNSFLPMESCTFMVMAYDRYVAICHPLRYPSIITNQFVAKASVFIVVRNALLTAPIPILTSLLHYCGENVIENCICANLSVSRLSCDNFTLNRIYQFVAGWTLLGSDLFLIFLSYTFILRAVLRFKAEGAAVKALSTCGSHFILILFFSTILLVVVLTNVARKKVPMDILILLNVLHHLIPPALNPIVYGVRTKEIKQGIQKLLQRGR
In short: as §1

OR56A3 (Homo sapiens) = target: T6, OR56A3 (Homo sapiens) (UniProt Q8NH54)
T6 sequence (whole entry): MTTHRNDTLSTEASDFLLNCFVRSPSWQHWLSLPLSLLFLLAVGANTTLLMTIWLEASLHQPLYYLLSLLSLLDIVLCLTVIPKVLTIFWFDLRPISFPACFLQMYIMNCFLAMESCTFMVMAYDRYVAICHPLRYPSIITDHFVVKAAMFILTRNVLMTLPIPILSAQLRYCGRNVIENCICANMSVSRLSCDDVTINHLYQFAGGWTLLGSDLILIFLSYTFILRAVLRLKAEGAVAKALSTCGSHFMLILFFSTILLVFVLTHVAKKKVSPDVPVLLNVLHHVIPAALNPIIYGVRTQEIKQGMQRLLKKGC
In short: as §1

OR56A5 (Homo sapiens) = target: T7, OR56A5 (Homo sapiens) (UniProt P0C7T3)
T7 sequence (whole entry): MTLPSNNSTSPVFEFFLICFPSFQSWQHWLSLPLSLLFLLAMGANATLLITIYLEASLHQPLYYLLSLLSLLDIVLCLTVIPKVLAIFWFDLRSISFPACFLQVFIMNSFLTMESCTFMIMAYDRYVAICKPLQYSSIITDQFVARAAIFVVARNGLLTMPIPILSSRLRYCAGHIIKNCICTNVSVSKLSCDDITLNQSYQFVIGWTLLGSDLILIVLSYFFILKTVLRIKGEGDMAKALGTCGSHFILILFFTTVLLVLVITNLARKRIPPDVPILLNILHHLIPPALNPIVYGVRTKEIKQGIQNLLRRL
In short: as §1

OR56B1 (Homo sapiens) = target: T8, OR56B1 (Homo sapiens) (UniProt Q8NGI3)
T8 sequence (whole entry): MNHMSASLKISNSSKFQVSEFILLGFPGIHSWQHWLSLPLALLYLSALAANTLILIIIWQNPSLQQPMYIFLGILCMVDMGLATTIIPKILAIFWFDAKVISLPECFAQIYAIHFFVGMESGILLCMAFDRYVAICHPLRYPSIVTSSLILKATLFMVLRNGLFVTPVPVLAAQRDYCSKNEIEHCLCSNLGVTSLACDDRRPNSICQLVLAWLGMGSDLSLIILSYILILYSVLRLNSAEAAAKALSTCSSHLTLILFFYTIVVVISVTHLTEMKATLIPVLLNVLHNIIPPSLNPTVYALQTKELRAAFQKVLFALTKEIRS
In short: as §1

OR56B4 (Homo sapiens) = target: T9, OR56B4 (Homo sapiens) (UniProt Q8NH76)
T9 sequence (whole entry): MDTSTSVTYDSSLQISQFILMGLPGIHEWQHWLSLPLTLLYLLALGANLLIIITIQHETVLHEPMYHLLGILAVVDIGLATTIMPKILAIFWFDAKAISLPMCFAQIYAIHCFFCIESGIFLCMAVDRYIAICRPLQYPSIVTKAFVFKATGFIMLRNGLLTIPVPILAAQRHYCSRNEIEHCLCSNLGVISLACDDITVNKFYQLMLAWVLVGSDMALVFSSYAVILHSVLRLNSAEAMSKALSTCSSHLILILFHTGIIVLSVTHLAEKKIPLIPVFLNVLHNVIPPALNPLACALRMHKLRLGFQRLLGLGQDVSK
In short: as §1

OR5A1 (Homo sapiens) = target: T10, OR5A1 (Homo sapiens) (UniProt Q8NGJ0)
T10 sequence (whole entry): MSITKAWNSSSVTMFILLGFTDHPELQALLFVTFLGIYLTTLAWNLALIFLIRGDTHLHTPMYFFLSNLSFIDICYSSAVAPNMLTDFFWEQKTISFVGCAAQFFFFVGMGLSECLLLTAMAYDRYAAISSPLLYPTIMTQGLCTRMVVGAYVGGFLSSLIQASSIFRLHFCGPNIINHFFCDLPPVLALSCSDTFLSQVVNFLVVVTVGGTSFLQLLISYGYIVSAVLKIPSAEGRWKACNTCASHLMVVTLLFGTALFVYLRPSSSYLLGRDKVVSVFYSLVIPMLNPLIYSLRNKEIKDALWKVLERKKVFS
In short: as §1

OR5A1 D183N = system: T11, OR5A1 D183N
T11 sequence (whole entry): T10 sequence (whole entry) with D183N
In short: as §1

OR5A2 (Homo sapiens) = target: T12, OR5A2 (Homo sapiens) (UniProt Q8NGI9)
T12 sequence (whole entry): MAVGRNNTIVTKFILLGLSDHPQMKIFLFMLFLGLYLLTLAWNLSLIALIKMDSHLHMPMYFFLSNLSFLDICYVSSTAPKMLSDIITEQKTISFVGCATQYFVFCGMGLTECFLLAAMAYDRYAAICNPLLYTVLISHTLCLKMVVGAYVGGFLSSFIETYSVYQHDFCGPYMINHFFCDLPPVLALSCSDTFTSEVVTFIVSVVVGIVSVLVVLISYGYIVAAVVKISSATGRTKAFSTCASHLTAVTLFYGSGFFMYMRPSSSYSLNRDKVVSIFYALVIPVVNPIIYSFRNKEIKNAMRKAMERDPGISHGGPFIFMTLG
In short: as §1

OR5AC2 (Homo sapiens) = target: T13, OR5AC2 (Homo sapiens) (UniProt Q9NZP5)
T13 sequence (whole entry): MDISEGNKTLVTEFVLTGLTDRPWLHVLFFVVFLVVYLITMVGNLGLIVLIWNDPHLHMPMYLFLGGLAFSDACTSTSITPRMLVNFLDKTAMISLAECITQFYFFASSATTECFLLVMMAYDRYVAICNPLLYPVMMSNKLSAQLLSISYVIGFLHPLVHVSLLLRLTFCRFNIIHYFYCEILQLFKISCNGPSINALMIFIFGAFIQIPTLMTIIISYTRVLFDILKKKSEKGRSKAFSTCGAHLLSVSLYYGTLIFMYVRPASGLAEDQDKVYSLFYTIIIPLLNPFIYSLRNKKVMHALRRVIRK
In short: as §1

OR5AK2 (Homo sapiens) = target: T14, OR5AK2 (Homo sapiens) (UniProt Q8NH90)
T14 sequence (whole entry): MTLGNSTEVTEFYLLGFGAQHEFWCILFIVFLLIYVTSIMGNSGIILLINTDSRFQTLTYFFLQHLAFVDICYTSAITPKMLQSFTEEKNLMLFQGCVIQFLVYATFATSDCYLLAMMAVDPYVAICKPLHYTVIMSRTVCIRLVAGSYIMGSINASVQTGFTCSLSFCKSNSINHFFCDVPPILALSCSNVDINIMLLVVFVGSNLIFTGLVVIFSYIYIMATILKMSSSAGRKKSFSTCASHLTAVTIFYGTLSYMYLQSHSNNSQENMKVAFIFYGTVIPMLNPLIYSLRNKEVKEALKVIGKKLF
In short: as §1

OR5AN1 (Homo sapiens) = target: T15, OR5AN1 (Homo sapiens) (UniProt Q8NGI8)
T15 sequence (whole entry): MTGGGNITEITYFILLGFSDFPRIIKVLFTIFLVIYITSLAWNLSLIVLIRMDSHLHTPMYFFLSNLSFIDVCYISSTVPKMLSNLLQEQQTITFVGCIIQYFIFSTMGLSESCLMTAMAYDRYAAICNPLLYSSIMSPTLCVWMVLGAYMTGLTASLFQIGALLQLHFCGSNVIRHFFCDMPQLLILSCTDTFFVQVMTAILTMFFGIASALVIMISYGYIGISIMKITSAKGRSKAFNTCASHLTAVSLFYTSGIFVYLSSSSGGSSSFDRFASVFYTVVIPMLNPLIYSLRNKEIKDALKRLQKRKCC
In short: as §1

OR5AP2 (Homo sapiens) = target: T16, OR5AP2 (Homo sapiens) (UniProt Q8NGF4)
T16 sequence (whole entry): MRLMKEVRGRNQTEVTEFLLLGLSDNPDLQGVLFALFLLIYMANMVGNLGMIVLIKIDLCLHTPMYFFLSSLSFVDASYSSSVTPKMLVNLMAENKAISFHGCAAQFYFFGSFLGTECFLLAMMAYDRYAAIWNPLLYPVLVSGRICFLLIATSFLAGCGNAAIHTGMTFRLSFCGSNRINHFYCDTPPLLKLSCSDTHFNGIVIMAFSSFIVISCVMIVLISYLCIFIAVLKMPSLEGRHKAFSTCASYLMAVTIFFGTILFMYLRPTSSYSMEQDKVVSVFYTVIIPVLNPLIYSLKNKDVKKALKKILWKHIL
In short: as §1

Measured: odorant receptor agonist call

CCC1OC(C)=C(O)C1=O (configuration not stated)
inactive: all assays above

CCC(=O)C=CC1C(C)=CCCC1(C)C (configuration not stated)
inactive: OR5AC2 (Homo sapiens)

— the M2OR odorant receptor database
